Measurements as given in ChEMBL document CHEMBL2093137, “WHO-TDR NTD Screening”.
Values after ≈ are worked out from the molar mass of the structure shown.

Columns and labels:
[1] = WHO-TDR: Cytotoxicity; format: toxicity, cell-based; settings: human, MRC5 cells
Plasmodium falciparum K1 = assay: WHO-TDR: Malaria; format: functional, organism-based, Homo sapiens; settings: Erythrocyte
How it was run: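 Previously published standard procedures, including a reference drug as positive control, were used to screen whole Plasmodium falciparum K1 parasites inside human red blood cells. IC50 is the measure of antiplasmodial potency. The compounds were a 10,000-member diverse Life Chemicals library.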

Trypanosoma cruzi = assay: WHO-TDR: Chagas disease; format: functional, organism-based, Homo sapiens; settings: MRC5
How it was run: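 A diverse library of 10,000 compounds from Life Chemicals, filtered for drug-likeness and reactive groups, was screened against intracellular amastigotes of Trypanosoma cruzi Tulahuen CL2 beta-galactosidase strain. The parasites were grown in MRC-5SV2 human lung fibroblast host cells, and a reference drug served as positive control under previously published standard procedures. Antiparasitic potency is given as IC50.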

[2] = test system: Trypanosoma brucei brucei; assay: WHO-TDR: Human African Trypanosomiasis (HAT); format: functional, organism-based; settings: Squib-427
How it was run: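 In this whole-organism screen, the target was the bloodstream form of Trypanosoma brucei, strain Squib 427. A diverse set of 10,000 compounds from Life Chemicals, previously filtered for drug-likeness and reactive groups, was assayed by standard published procedures using reference drugs as positive controls. Each value is an IC50 for antiparasitic potency.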

Leishmania infantum = assay: WHO-TDR: Leishmaniasis; format: functional, organism-based, Mus musculus; settings: Macrophage
How it was run: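 Intracellular amastigotes of Leishmania infantum MHOM/MA(BE)/67, hosted in murine peritoneal macrophages, were exposed to compounds from a 10,000-member diverse library supplied by Life Chemicals. The library had been filtered for drug-likeness and reactive groups. The reported IC50 expresses antiparasitic potency.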

Schistosoma mansoni = assay: WHO-TDR: Schistosomiasis; format: functional; parameters: concentration or dose not given beside the values
How it was run: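 Values are reported as percent inhibition and IC50. They come from a whole-organism screen of a 10,000-compound diverse Life Chemicals library against larval and/or adult worms of Schistosoma mansoni, Puerto Rican strain. The library had been filtered for drug-likeness and reactive groups.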

Onchocerca lienalis = assay: (§1) WHO-TDR: Onchocerciasis; format: functional; parameters: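 at 12.5 µM on microfilariae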
How it was run: (§2)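 Values are reported as percent inhibition and as IC50. They come from a whole-organism screen of a 10,000-compound diverse Life Chemicals library against microfilariae of Onchocerca ochengi or Onchocerca lienalis. The screen followed previously published standard procedures, with reference drugs as positive controls.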

Onchocerca ochengi = assay: as §1; format: functional; parameters: concentration or dose not given beside the values; how it was run: as §2;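 further: at 12.5 µM on microfilariae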
Brugia malayi = assay: WHO-TDR: Lymphatic Filariasis; format: functional; parameters: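 tested at 10 µM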
How it was run: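 Values are percent inhibition and IC50 from a whole-organism screen against Brugia malayi microfilariae. The compounds, 10,000 in all, came from a diverse Life Chemicals library filtered for drug-likeness and reactive groups.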

| SMILES | IC50 [1] | IC50 (Plasmodium falciparum K1) | IC50 (Trypanosoma cruzi) | IC50 [2] | IC50 (Leishmania infantum) | % Inhibition (Schistosoma mansoni) | % Inhibition (Onchocerca lienalis) | % Inhibition (Onchocerca ochengi) | % Inhibition (Brugia malayi) |
| --- | --- | --- | --- | --- | --- | --- | --- | --- | --- |
| CCOC(=O)Cn1/c(=N/C(=O)c2ccccc2Br)sc2cc(S(C)(=O)=O)ccc21 | > 14.9 µg/mL | > 14.9 µg/mL | > 14.9 µg/mL | > 14.9 µg/mL | > 14.9 µg/mL | 100% | 0% |  |  |
| CN(C)CCCN(C(=O)c1ccc(S(=O)(=O)N(C)C2CCCCC2)cc1)c1nc2c(F)cccc2s1 | 3.08 µg/mL (≈ 5.78 µM) | 3.44 µg/mL (≈ 6.46 µM) | 5.16 µg/mL (≈ 9.69 µM) | 5.59 µg/mL (≈ 10.5 µM) | 5.53 µg/mL (≈ 10.4 µM) | 0% | 0% |  |  |
| C=CCn1/c(=N/C(=O)c2ccccc2I)sc2cc(S(C)(=O)=O)ccc21 | > 15 µg/mL | > 15 µg/mL | > 15 µg/mL | > 15 µg/mL | > 15 µg/mL | 100% | 20% |  |  |
| CN(C)S(=O)(=O)c1ccc(C(=O)Nc2nnc(SCC(=O)NCc3ccco3)s2)cc1 | 3.06 µg/mL (≈ 6.36 µM) | 2.42 µg/mL (≈ 5.03 µM) | 0.933 µg/mL (≈ 1.94 µM) | 5.04 µg/mL (≈ 10.5 µM) | 5.04 µg/mL (≈ 10.5 µM) | 0% | 6.7% |  |  |
| CCOc1ccc(C(=O)Nc2nc3c(Cl)ccc(Cl)c3s2)cc1 | > 11 µg/mL | > 11 µg/mL | > 11 µg/mL | > 11 µg/mL | > 11 µg/mL | 100% | 33.34% |  |  |
| COc1cccc(NC(=O)CSc2nc(-c3ccccc3Cl)ns2)c1 | > 11.8 µg/mL | 0.24 µg/mL (≈ 0.612 µM) | > 11.8 µg/mL | > 11.8 µg/mL | > 11.8 µg/mL |  | 6.7% |  |  |
| CN(C)CCCN(C(=O)CCSc1ccccc1)c1nc2cc3c(cc2s1)OCO3 | 3.54 µg/mL (≈ 7.97 µM) | 3.42 µg/mL (≈ 7.7 µM) | 0.416 µg/mL (≈ 0.938 µM) | 2 µg/mL (≈ 4.51 µM) | 0.466 µg/mL (≈ 1.05 µM) | 0% | 0% |  |  |
| N#Cc1ccsc1NC(=O)C(c1ccccc1)c1ccccc1 | > 9.55 µg/mL | > 9.55 µg/mL | > 9.55 µg/mL | > 9.55 µg/mL | > 9.55 µg/mL | 100% | 0% |  |  |
| Cc1c(Cl)ccc2sc(NC(=O)c3ccc(N(C)C)cc3)nc12 | > 10.4 µg/mL | > 10.4 µg/mL | > 10.4 µg/mL | > 10.4 µg/mL | > 10.4 µg/mL | 0% | 50% |  |  |
| O=C(Cc1ccc(Cl)cc1)Nc1cccc(-c2nc3cccnc3s2)c1 | > 11.4 µg/mL | > 11.4 µg/mL | > 11.4 µg/mL | > 11.4 µg/mL | 0.369 µg/mL (≈ 0.971 µM) | 58.3% | 66.7% |  |  |
| O=C(Nc1nc(-c2ccccn2)cs1)c1cc(Cl)sc1Cl | 3.89 µg/mL (≈ 10.9 µM) | > 10.7 µg/mL | 0.069 µg/mL (≈ 0.194 µM) | 0.182 µg/mL (≈ 0.511 µM) | > 10.7 µg/mL |  | 80% |  |  |
| O=S(=O)(CCCOc1ccc(F)cc1)NCCCc1ccccc1 | 10.5 µg/mL (≈ 30 µM) | > 10.5 µg/mL | > 10.5 µg/mL | > 10.5 µg/mL | > 10.5 µg/mL | 0% |  | 100% | 0% |
| O=C(NCCNc1ccc(Nc2ccccn2)nn1)c1ccc(F)cc1 | > 10.6 µg/mL | 4.32 µg/mL (≈ 12.3 µM) | > 10.6 µg/mL | > 10.6 µg/mL | > 10.6 µg/mL | 0% |  | 100% | 0% |
| O=C(CCSc1ccccc1)NCCOc1ccc2nnc(-c3ccc(F)cc3)n2n1 | > 13.1 µg/mL | > 13.1 µg/mL | > 13.1 µg/mL | > 13.1 µg/mL | 0.425 µg/mL (≈ 0.971 µM) | 41.7% |  | 0% | 33.33% |
| O=S(=O)(c1cccc(F)c1)N1CCN(c2ccc(-c3ccncc3)nn2)CC1 | > 12 µg/mL | > 12 µg/mL | > 12 µg/mL | > 12 µg/mL | 0.388 µg/mL (≈ 0.971 µM) | 0% |  | 0% | 33.33% |
| CCc1ccc(NC(=O)N2CCN(c3ccc(Nc4cc(C)ccn4)nn3)CC2)cc1 | > 12.5 µg/mL | 8.24 µg/mL (≈ 19.7 µM) | > 12.5 µg/mL | > 12.5 µg/mL | > 12.5 µg/mL | 0% |  | 100% | 50% |
| Cc1ccnc(Nc2ccc(N3CCN(C(=O)Nc4cccc(F)c4)CC3)nn2)c1 | > 12.2 µg/mL | > 12.2 µg/mL | > 12.2 µg/mL | 5.79 µg/mL (≈ 14.2 µM) | > 12.2 µg/mL | 0% |  | 100% | 75% |
| COc1cc(C(=O)Nc2ccc3c(c2)N(C(=O)c2ccco2)CC3)cc(OC)c1OC | 2.08 µg/mL (≈ 4.91 µM) | 11.5 µg/mL (≈ 27.1 µM) | > 12.7 µg/mL | > 12.7 µg/mL | > 12.7 µg/mL | 16.7% |  | 100% | 0% |
| O=C(Cc1cccs1)N1CCN(c2nccn2-c2cccc(Cl)c2)CC1 | > 12.7 µg/mL | 12 µg/mL (≈ 31.1 µM) | 7.14 µg/mL (≈ 18.5 µM) | 4.77 µg/mL (≈ 12.3 µM) | 0.411 µg/mL (≈ 1.06 µM) | 0% |  | 50% | 0% |
| O=C(c1ccc2c(c1)OCO2)C1C(=O)N(c2ccccc2)N=C1c1ccccc1 (stereo not drawn) | 6.6 µg/mL (≈ 17.2 µM) | > 11.5 µg/mL | > 11.5 µg/mL | 3.32 µg/mL (≈ 8.63 µM) | > 11.5 µg/mL | 0% |  | 100% | 0% |
| CC(C)(C)C(=O)N1CCN(c2ccc(-c3ccncc3)nn2)CC1 | > 9.76 µg/mL | > 9.76 µg/mL | > 9.76 µg/mL | > 9.76 µg/mL | > 9.76 µg/mL | 100% |  | 0% | 33.33% |
| COc1ccc(OC)c(S(=O)(=O)NCCNc2ccc(Nc3cc(C)ccn3)nn2)c1 | > 13.3 µg/mL | 5.13 µg/mL (≈ 11.5 µM) | > 13.3 µg/mL | 4.66 µg/mL (≈ 10.5 µM) | > 13.3 µg/mL | 0% |  | 100% | 50% |
| CSc1ccc2nc(N(Cc3cccnc3)C(=O)c3ccc(C(C)(C)C)cc3)sc2c1 | 7.16 µg/mL (≈ 16 µM) | 0.145 µg/mL (≈ 0.324 µM) | 0.556 µg/mL (≈ 1.24 µM) | > 13.4 µg/mL | > 13.4 µg/mL | 0% |  | 25% | 0% |
| Cc1ccc(-n2ccnc2N2CCN(C(=O)/C=C\c3ccccc3)CC2)cc1 | > 12.3 µg/mL | 6.82 µg/mL (≈ 18.3 µM) | 3.88 µg/mL (≈ 10.4 µM) | 4.07 µg/mL (≈ 10.9 µM) | > 12.3 µg/mL | 25% |  | 100% | 0% |
| O=C(CN1CCN(c2nccn2-c2cccc(Cl)c2)CC1)N1CCc2ccccc21 | 14.2 µg/mL (≈ 33.6 µM) | 7.54 µg/mL (≈ 17.9 µM) | 5.05 µg/mL (≈ 12 µM) | 4.69 µg/mL (≈ 11.1 µM) | 0.481 µg/mL (≈ 1.14 µM) | 0% |  | 75% | 0% |
| CS(=O)(=O)N1CCCC1C(=O)Nc1nc(-c2ccc(Cl)s2)cs1 (stereo not drawn) | > 11.8 µg/mL | 3.6 µg/mL (≈ 9.18 µM) | > 11.8 µg/mL | > 11.8 µg/mL | > 11.8 µg/mL | 0% |  | 100% | 0% |
| COc1ccc(Cl)cc1NC(=O)CSc1ccc(NC(=O)C2CC2)nn1 | > 11.8 µg/mL | > 11.8 µg/mL | > 11.8 µg/mL | > 11.8 µg/mL | > 11.8 µg/mL | 33.3% |  | 100% | 0% |
